Data from ChEMBL document CHEMBL1122782, “Bulky amine analogues of ketoprofen: potent antiinflammatory agents” (J Med Chem, 1984).

Tests used:
Rattus norvegicus [1] = assay: The mean increase in paw volume was compared between drug treated groups and placebo to calculate the percent inhibition in rats at 0.02 mmol/kg by carrageenan Edema Assay 0-19; type: functional
Rattus norvegicus [2] = assay: The mean increase in paw volume was compared between drug treated groups and placebo to calculate the percent inhibition in rats at 0.08 mmol/kg by carrageenan Edema Assay; 0-19; type: functional
Rattus norvegicus [3] = assay: Ulcerogenicity was measured in stomach during the 3 week adjuvant arthritis test, no of animals with ulcers out of 8 animals tested at 0.02 mM/kg (8.76 mg) was reported; type: functional
How it was run: (§1)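 Male Sprague-Dawley rats (200–230 g) were injected in the plantar tissue of one hind paw with 0.1 mL of 0.6% M. butyricum suspension in heavy mineral oil. Daily oral gavage began on the day of adjuvant injection and ran for the 21 days, with drug suspended in 1% gum tragacanth or a corn oil-water emulsion. At the end the rats were sacrificed and the small intestine and stomach were examined for ulcers. Results are given as animals with ulcers/animals tested.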

Rattus norvegicus [4] = assay: Antiinflammatory efficacy is measured by the weight gain in rats during the 3 week adjuvant arthritis test at 0.005 mM/kg (2.19 mg); type: functional
How it was run: (§2)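 Rats were adjuvant-injected (M. butyricum in mineral oil, one hind paw) or given a mineral-oil placebo. They were dosed by gavage daily for 21 days from the injection day, with vehicle only for both control groups, then weighed at the end. Weight gain % = (treated − adjuvant control)/(negative control − adjuvant control) × 100.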

Rattus norvegicus [5] = assay: Potency relative to phenylbutazone at 0.005 mM/kg; type: functional
Rattus norvegicus [6] = assay: Antiinflammatory efficacy is measured by the weight gain in rats during the 3 week adjuvant arthritis test at 0.02 mM/kg (8.76 mg); type: functional; how it was run: as §2
Rattus norvegicus [7] = assay: Ulcerogenicity was measured in intestine during the 3 week adjuvant arthritis test, no of animals with ulcers out of 8 animals tested at 0.02 mM/kg (8.76 mg) was reported; type: functional
How it was run: (§3)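 In the 21-day adjuvant arthritis model, male Sprague-Dawley rats (200–230 g) received an M. butyricum mineral-oil suspension into one hind paw. They were dosed daily by gavage from the day of injection. At the end of the study the rats were killed, and the small intestines were examined for ulcers. Results are given as the number of ulcerated animals over the number tested.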

Rattus norvegicus [8] = assay: Ulcerogenicity was measured in intestine during the 3 week adjuvant arthritis test, no of animals with ulcers out of animals tested at 0.08 mM/kg (35.0 mg) was reported; toxic; type: functional, organism-based; how it was run: as §1
Rattus norvegicus [9] = assay: Antiinflammatory efficacy is measured by the percent inhibition of paw volume during the 3 week adjuvant arthritis test at 0.02 mM/kg (8.76 mg); type: functional
How it was run: (§4)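 Male Sprague-Dawley rats (200–230 g) were used in groups of eight. Each received 0.1 mL of 0.6% M. butyricum in heavy mineral oil into the plantar tissue of one hind paw. Daily oral gavage in 1% gum tragacanth or corn oil-water emulsion began on the injection day and ran 21 days. Total hind paw volume was measured by mercury displacement, and inhibition was taken versus vehicle-treated adjuvant controls.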

Rattus norvegicus [10] = species on record: Rattus norvegicus; assay: Compound was evaluated for highest non-ulcerogenic dose (less than 50% ulcer incidence); type: functional; conditions: read-out: ED50
How it was run: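 Taken from the 21-day adjuvant arthritis test in male Sprague-Dawley rats dosed orally each day from the day of adjuvant injection. Small intestines and stomachs were examined for ulceration at the end. The value is the highest dose giving less than 50% ulcer incidence.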

Rattus norvegicus [11] = assay: Antiinflammatory efficacy is measured by the percent inhibition of paw volume during the 3 week adjuvant arthritis test at 0.005 mM/kg (2.19 mg); type: functional; how it was run: as §4
Rattus norvegicus [12] = assay: The mean increase in paw volume was compared between drug treated groups and placebo to calculate the percent inhibition in rats at 0.02 mmol/kg by carrageenan Edema Assay; 50-59; type: functional
Rattus norvegicus [13] = assay: Ulcerogenicity was measured in intestine during the 3 week adjuvant arthritis test, no of animals with ulcers out of 15 animals tested at 0.08 mM/kg (32.3 mg) was reported; type: functional; how it was run: as §3
Rattus norvegicus [14] = species on record: Rattus norvegicus; assay: Effective Dose 50 is the amount of material required to produce effect in 50% of an animal population; type: functional
Rattus norvegicus [15] = assay: Ulcerogenicity was measured in intestine during the 3 week adjuvant arthritis test, no of animals with ulcers out of 4 animals tested at 0.02 mM/kg (8.07 mg) was reported; type: functional; how it was run: as §3
Rattus norvegicus [16] = assay: The percent inhibition was calculated from the average differences in hind paw volume between the adjuvant injected controls and the adjuvant-injected medicated rats at 0.08 mmol/kg; 80-89; type: functional
Rattus norvegicus [17] = assay: Antiinflammatory efficacy is measured by the percent inhibition of paw volume during the 3 week adjuvant arthritis test at 0.02 mM/kg (8.07 mg); type: functional; how it was run: as §4
Rattus norvegicus [18] = assay: Antiinflammatory efficacy is measured by the weight gain in rats during the 3 week adjuvant arthritis test at 0.08 mM/kg (32.3 mg); type: functional; how it was run: as §2
Mus musculus = species on record: Mus musculus; assay: Effective Dose 50 is the amount of material required to elicit analgesic effect in 50% of an animal population
Rattus norvegicus [19] = assay: Ulcerogenicity was measured in stomach during the 3 week adjuvant arthritis test, no of animals with ulcers out of 4 animals tested at 0.02 mM/kg (8.07 mg) was reported; type: functional; how it was run: as §1
Rattus norvegicus [20] = assay: Antiinflammatory efficacy is measured by the percent inhibition of paw volume during the 3 week adjuvant arthritis test at 0.08 mM/kg (32.3 mg); type: functional; how it was run: as §4
Rattus norvegicus [21] = assay: Antiinflammatory efficacy is measured by the weight gain in rats during the 3 week adjuvant arthritis test at 0.02 mM/kg (8.07 mg); type: functional; how it was run: as §2
Rattus norvegicus [22] = assay: Ulcerogenicity was measured in stomach during the 3 week adjuvant arthritis test, no of animals with ulcers out of 15 animals tested at 0.08 mM/kg (32.3 mg) was reported; type: functional; how it was run: as §1
Rattus norvegicus [23] = assay: The mean increase in paw volume was compared between drug treated groups and placebo to calculate the percent inhibition in rats at 0.02 mmol/kg by carrageenan Edema Assay; 30-39; type: functional; conditions: Rattus norvegicus
Rattus norvegicus [24] = assay: Ulcerogenicity was measured in intestine during the 3 week adjuvant arthritis test, no of animals with ulcers out of tested animals at 0.16 mM/kg (64.6 mg) was reported; Toxic; type: functional, organism-based; how it was run: as §1
Rattus norvegicus [25] = assay: Antiinflammatory efficacy is measured by the percent inhibition of paw volume during the 3 week adjuvant arthritis test at 0.005 mM/kg (2.02 mg); type: functional; how it was run: as §4
Rattus norvegicus [26] = assay: Antiinflammatory efficacy is measured by the weight gain in rats during the 3 week adjuvant arthritis test at 0.005 mM/kg (2.02 mg); type: functional; how it was run: as §2

Q: Which inhibition in vivo at 20 µmol/kg (Rattus norvegicus [1]) does the source give for O=C(c1ccccc1)c1cccc(CCN2CCOCC2)c1 here?
A: Its inhibition in vivo at 20 µmol/kg is 0%.

Q: Which inhibition in vivo at 80 µmol/kg (Rattus norvegicus [2]) does the source give for CC(CN1CCCC1CC1CCCCC1)c1cccc(C(O)c2ccccc2)c1 (stereo not drawn) here?
A: Its inhibition in vivo at 80 µmol/kg is 0%.

Q: What does the source list for CC(CN1CCCCC1CC1CCCCC1)c1cccc(C(=O)c2ccc(Cl)cc2)c1 (stereo not drawn)?
A: Ulcerogenic index (Rattus norvegicus [3]): 0; Weight gain (Rattus norvegicus [4]): 34%; Relative potency (Rattus norvegicus [5]): 11.9%; Weight gain (Rattus norvegicus [6]): 89%; Ulcerogenic index (Rattus norvegicus [7]): 0; Ulcerogenic index (Rattus norvegicus [8]): Toxic; Inhibition (Rattus norvegicus [9]): 90%; highest non-ulcerogenic dose (Rattus norvegicus [10]): 3 µmol/kg; Inhibition (Rattus norvegicus [11]): 62%; inhibition in vivo at 20 µmol/kg (Rattus norvegicus [12]): 50%

Q: CC(CN1CCCCC1CC1CCCCC1)c1cccc(C(=O)c2ccccc2)c1 (stereo not drawn) was tested. Which Ulcerogenic index (Rattus norvegicus [13]) did it give?
A: The Ulcerogenic index was 4.

Q: And the ED50 (Rattus norvegicus [14])?
A: The ED50 was 3 µmol/kg.

Q: What about the Relative potency (Rattus norvegicus [5]) of the same compound?
A: The Relative potency was 8.7%.

Q: And the Ulcerogenic index (Rattus norvegicus [15])?
A: The Ulcerogenic index was 1.

Q: What about the inhibition in vivo at 80 µmol/kg (Rattus norvegicus [16]) of the same compound?
A: The inhibition in vivo at 80 µmol/kg was 80%.

Q: And the Inhibition (Rattus norvegicus [17])?
A: The Inhibition was 79%.

Q: What about the Weight gain (Rattus norvegicus [18]) of the same compound?
A: The Weight gain was 82%.

Q: And the ED50 (Mus musculus)?
A: Its ED50 is 55 mg/kg.

Q: What about the Ulcerogenic index (Rattus norvegicus [19]) of the same compound?
A: Its Ulcerogenic index is 0.

Q: And the Inhibition (Rattus norvegicus [20])?
A: The Inhibition was 90%.

Q: What about the Weight gain (Rattus norvegicus [21]) of the same compound?
A: Its Weight gain is 55%.

Q: What about the Ulcerogenic index (Rattus norvegicus [22]) of the same compound?
A: The Ulcerogenic index was 1.

Q: And the inhibition in vivo at 20 µmol/kg (Rattus norvegicus [23])?
A: Its inhibition in vivo at 20 µmol/kg is 30%.

Q: What about the Ulcerogenic index (Rattus norvegicus [24]) of the same compound?
A: The Ulcerogenic index was “Toxic”.

Q: What about the Inhibition (Rattus norvegicus [25]) of the same compound?
A: Its Inhibition is 56%.

Q: What about the Weight gain (Rattus norvegicus [26]) of the same compound?
A: The Weight gain was 27%.
